These results are taken from ChEMBL document CHEMBL4354813, “Design, Synthesis, and Pharmacological Evaluation of Potent Positive Allosteric Modulators of the Glucagon-like Peptide-1 Receptor (GLP-1R)” (J Med Chem, 2020).

A short description of series [1]: Metabolic lability in mouse liver microsomes incubated up to 20 mins by LC-MS/MS analysis.
The nature of series [2]: AUClast in C57Bl6 mouse at 10 mg/kg, po administered as single dose measured up to 24 hrs ESI-LC/MS-MS analysis. The format is ADME, organism-based. More on the design: dose 10 mg/kg, time < 24 hr, route oral. The settings on record: in vivo. The gist of the method:
(§1)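 Single dose of compound: 3 mg/kg i.v. in solution (75% water : 25% of 75% Glycoferol/25% Cremophor) or 10 mg/kg p.o. as wet-milled suspension (0.6% methylcellulose, 0.5% Tween 80 in water); male Wistar rats n=3 per route, female C57Bl6 mice n=24 per route. Plasma sampled 0.25–24 h (p.o.), 0.083–24 h (i.v.); heparinized plasma, acetonitrile precipitation, ESI-LC/MS-MS (LOQ 1 ng/mL rat, 5 ng/mL mouse); noncompartmental analysis, linear trapezoidal.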

The target in series [3] is Vasoactive intestinal polypeptide receptor 2 (Homo sapiens) (UniProt P41587). The experiment in a line: Activity at human VIPR expressed in PSC-HEK293 cells incubated for 30 mins by HTRF cAMP assay. (TR-FRET usually uses a lanthanide donor and a delayed reading to cut background.)
Series [4] relates to Mus musculus. The experiment in a line: Suppression of blood glucose concentration in 0.3 to 4.5 mg/kg, ip GLP1(9-36)NH2-treated normoglycemic C57Bl/6J mouse at 30 mg/kg, po dosed 1 hrs before test by oral glucose-tolerance test. It counts as functional, organism-based. The gist of the method: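 Male C57Bl/6J mice aged 10–11 weeks, n=6, fasted overnight. Rifampicin 60 mg/kg p.o. 2.5 h before the oGTT, compound p.o. 1 h before, GLP1(9-36)NH2 i.p. (0.3, 1, 3, 4.5 mg/kg) 15 min before. Glucose 2 g/kg orally. Tail-vein blood glucose by glucometer at 0, 15, 30, 60 and 90 min.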

Series [5] is described as follows: Volume of distribution at steady state in Wistar rat at 3 mg/kg, iv administered as single dose measured up to 24 hrs ESI-LC/MS-MS analysis. The settings on record: in vivo.
The target in series [6] is Voltage-gated inwardly rectifying potassium channel KCNH2 (Homo sapiens, UniProt Q12809). The experiment in a line: Inhibition of human ERG by patch clamp assay. For orientation: The patch-clamp technique gives a direct electrical read-out from membranes.
Series [7] is described as follows: Volume of distribution at steady state in Wistar rat at 3 mg/kg, iv administered as single dose treated 2 hrs after dosing with 40 mg/kg, po OATP/MRP2 inhibitor rifampicin and measured up to 24 hrs ESI-LC/MS-MS analysis. The settings on record: in vivo, read-out: Vdss. The format is ADME, organism-based.
Series [8] addresses Glucagon-like peptide 1 receptor (Homo sapiens, UniProt P43220). The experiment in a line: Positive allosteric modulator activity at human GLP-1R expressed in PSC-HEK293 cells assessed as potentiation of GLP-1(7-36)NH2-induced cAMP accumulation incubated for 30 mins by HTRF cAMP assay relative to control. The format is functional, cell-based. For orientation: cAMP levels reflect the balance of adenylyl cyclase and phosphodiesterase activity.

In series [9] the target is T1, Gastric inhibitory polypeptide receptor (Homo sapiens) (UniProt P48546).
T1 sequence (whole entry): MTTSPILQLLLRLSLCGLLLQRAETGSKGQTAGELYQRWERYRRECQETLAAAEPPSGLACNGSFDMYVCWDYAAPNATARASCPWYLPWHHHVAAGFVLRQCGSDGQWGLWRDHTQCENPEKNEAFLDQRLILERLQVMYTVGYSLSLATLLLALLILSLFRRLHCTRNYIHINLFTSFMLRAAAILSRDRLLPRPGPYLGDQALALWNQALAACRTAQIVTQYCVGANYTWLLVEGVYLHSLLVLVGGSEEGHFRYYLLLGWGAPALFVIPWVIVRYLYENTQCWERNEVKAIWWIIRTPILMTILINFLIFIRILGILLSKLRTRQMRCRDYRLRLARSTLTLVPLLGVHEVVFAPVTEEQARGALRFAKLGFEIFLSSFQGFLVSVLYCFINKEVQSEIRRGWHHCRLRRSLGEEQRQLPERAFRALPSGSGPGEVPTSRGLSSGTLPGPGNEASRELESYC
Put plainly: Activity at human GIPR expressed in PSC-HEK293 cells incubated for 30 mins by HTRF cAMP assay. It counts as functional, cell-based.

Series [10] can be described thus: Chemical stability in pH 7.4 buffer. It counts as physicochemical.
Series [11] can be described thus: Cmax in Wistar rat at 10 mg/kg, po administered as single dose measured up to 24 hrs ESI-LC/MS-MS analysis. It counts as ADME, organism-based. More on the design: dose 10 mg/kg, route oral. The settings on record: in vivo. The gist of the method:
as §1

A further series concerns the target Cytochrome P450 3A4 (Homo sapiens, UniProt P08684). Put plainly: Inhibition of CYP3A4 (unknown origin) using testosterone as substrate. It counts as ADME.
A short description of series [12]: Apparent permeability from apical and basolateral in human Caco2/TC7 cells at apical pH 6.5 with 0.5% BSA and basolateral pH 7.4 with 5% BSA at 20 uM incubated for 2 hrs by LC-MS/MS analysis. The settings on record: caco2/tc7, pH 6.5 apical, pH 7.4 basolateral.
A short description of series [13]: Permeability from apical and basolateral in human Caco2/TC7 cells at pH 7.4 in presence of 0.5% BSA. The format is ADME, cell-based. The settings on record: caco2/tc7, pH 7.4.
The test system of series [14] is Mus musculus. Put plainly: Suppression of blood glucose concentration in GLP1(9-36)NH2-treated ob/ob C57Bl/6J mouse model of T2DM at 30 mg/kg, po dosed 1 hrs before test and treated with 60 mg/kg, po OATP/MRP2 inhibitor rifampicin 2.5 hrs prior to oral glucose-tolerance test. The format is functional, organism-based. The method in brief: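 Male ob/ob mice aged 10–11 weeks, n=7, randomised on blood glucose and fasted overnight. Rifampicin 60 mg/kg p.o. 2.5 h before the oGTT, compound 30 mg/kg p.o. 1 h before, GLP1(9-36)NH2 i.p. 15 min before, each given as indicated. Glucose 2 g/kg orally. Tail-vein glucose by glucometer at 0, 15, 30, 60 and 90 min.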

A short description of series [15]: Clearance in Wistar rat at 3 mg/kg, iv administered as single dose measured up to 24 hrs ESI-LC/MS-MS analysis. The settings on record: in vivo.
Another series relates to Pancreatic islet. Put plainly: Inhibition of GLP1(9-36)NH2-mediated glucose-stimulated insulin secretion in dispersed GLP-1(-/-) mouse pancreatic islets at 10 uM incubated for 2 hrs by ELISA. The format is functional, cell-based.
For the next series, the species on record is Rattus norvegicus. Put plainly: Inhibition of GLP1(9-36)NH2-mediated glucose-stimulated insulin secretion in dispersed rat pancreatic islets at 10 uM incubated for 2 hrs by ELISA. The format is functional. The method in brief: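 Dispersed islets from male Sprague Dawley rats (collagenase digestion, Histopaque purification, Accutase dispersal, cultured up to 4 days). Pre-incubated 1 h in Krebs-Ringer with 5.6 mM glucose, then 2 h at 37 °C with 15 mM glucose, ±10 nM GLP1(9-36)NH2, ±compound 10 µM, DMSO vehicle; insulin by HTRF ELISA as % of total, n-fold vs control; N≥9.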

Active and inactive are the calls of the source. The calls are words filed in the database; no cut-off is given here.

Sequence of Vasoactive intestinal polypeptide receptor 2 (Homo sapiens) (P41587 whole entry, looked up): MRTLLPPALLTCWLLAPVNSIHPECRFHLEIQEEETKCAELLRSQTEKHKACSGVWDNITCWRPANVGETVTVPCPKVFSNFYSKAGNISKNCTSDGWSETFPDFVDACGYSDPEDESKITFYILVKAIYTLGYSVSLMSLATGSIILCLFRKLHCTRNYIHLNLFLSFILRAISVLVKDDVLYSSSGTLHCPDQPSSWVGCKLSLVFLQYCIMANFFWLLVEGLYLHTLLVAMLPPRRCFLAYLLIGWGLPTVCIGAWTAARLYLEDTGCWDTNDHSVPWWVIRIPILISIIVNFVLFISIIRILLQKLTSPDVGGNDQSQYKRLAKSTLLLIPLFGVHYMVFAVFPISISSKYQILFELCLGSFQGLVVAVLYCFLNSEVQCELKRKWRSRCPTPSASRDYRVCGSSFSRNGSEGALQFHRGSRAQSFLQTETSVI
Sequence of Glucagon-like peptide 1 receptor (P43220 whole entry): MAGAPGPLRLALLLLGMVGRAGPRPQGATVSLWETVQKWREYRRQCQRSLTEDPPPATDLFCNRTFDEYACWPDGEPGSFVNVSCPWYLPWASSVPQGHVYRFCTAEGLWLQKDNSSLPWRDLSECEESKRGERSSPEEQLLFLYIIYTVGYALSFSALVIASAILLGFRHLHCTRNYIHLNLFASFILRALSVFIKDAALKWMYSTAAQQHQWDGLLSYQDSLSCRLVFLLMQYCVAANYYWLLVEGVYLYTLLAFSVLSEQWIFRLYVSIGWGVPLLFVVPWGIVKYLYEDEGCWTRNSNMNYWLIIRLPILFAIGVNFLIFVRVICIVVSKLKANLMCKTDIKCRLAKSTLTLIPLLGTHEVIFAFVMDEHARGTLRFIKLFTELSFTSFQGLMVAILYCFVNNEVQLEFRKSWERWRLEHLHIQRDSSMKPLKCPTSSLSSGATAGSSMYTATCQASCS
Sequence of Voltage-gated inwardly rectifying potassium channel KCNH2 (Q12809 whole entry): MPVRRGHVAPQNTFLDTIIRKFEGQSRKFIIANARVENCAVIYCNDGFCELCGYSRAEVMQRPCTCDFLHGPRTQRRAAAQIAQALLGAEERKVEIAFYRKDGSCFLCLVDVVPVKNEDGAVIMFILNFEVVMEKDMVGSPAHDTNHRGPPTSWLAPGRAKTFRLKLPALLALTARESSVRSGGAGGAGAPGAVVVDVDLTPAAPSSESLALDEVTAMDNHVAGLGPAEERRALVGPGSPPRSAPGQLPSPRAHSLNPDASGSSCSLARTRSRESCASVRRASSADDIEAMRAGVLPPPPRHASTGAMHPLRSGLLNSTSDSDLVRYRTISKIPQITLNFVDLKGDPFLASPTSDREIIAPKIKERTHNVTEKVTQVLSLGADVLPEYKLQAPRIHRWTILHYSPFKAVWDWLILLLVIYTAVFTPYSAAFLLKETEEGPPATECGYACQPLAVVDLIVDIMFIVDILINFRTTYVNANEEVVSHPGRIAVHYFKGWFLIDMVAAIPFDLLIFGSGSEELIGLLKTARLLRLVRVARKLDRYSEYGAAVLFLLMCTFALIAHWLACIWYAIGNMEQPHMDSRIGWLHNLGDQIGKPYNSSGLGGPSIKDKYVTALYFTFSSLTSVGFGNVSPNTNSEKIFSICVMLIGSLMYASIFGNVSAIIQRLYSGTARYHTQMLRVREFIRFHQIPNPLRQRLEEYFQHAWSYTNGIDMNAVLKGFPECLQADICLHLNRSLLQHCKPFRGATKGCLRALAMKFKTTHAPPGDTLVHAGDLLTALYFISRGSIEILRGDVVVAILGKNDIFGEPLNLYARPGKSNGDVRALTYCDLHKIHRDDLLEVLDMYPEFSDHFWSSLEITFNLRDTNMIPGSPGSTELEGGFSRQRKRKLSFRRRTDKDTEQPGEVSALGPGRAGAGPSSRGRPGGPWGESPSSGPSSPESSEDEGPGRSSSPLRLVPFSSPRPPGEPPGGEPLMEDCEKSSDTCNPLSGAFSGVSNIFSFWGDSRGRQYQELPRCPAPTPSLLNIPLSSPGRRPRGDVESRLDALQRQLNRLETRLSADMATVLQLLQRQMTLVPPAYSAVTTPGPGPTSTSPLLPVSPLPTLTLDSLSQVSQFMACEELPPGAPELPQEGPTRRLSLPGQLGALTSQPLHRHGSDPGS
Sequence of Cytochrome P450 3A4 (P08684 whole entry): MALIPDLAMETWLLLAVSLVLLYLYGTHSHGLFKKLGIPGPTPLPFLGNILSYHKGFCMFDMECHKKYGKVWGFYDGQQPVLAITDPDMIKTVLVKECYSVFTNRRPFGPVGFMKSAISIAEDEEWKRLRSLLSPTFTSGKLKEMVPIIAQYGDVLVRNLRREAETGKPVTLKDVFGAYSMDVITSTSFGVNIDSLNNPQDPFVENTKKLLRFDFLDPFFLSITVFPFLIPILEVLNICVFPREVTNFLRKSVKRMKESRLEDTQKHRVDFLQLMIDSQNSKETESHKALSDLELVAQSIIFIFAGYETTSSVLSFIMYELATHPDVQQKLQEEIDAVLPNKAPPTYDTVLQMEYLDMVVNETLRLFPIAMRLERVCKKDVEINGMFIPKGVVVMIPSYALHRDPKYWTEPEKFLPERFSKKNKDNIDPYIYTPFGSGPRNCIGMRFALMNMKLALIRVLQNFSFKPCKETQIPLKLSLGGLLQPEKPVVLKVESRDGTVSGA

In series [1], `CC(C)(C)OC(=O)n1c2c(c3ccccc31)C[C@H]1C(=O)N3C[C@@H](CC(=O)O)C[C@H]3[C@@H]2N1C(=O)CC1CCC(F)(F)CC1` displayed a metabolized at 20 min of 5%. In series [2], this compound returned an AUC(0-t) at 24 h of 109 ng·h/mL. The result in series [3], in series [8] and in series [9] was inactive. For the same compound, the Activity result in the series with Mus musculus [4] was “Dose-dependent effect”. This compound also showed a Vdss in [5] of 2.29 L/kg. Moreover, the IC50 in series [6] was above 30 µM; at Cytochrome P450 3A4 it was above 50 µM. For the same compound, in series [7], the Vd is 0.815 L/kg. Also, the Stability in series [10] is on record as 99%. Besides, in [11], the concentration peaked (Cmax) at 106 ng/mL. In series [12], the Papp came out at 32 ×10⁻⁷ cm/s. Moreover, the permeability in series [13] is 0.18 ×10⁻⁷ cm/s. Further, the outcome in the series on Mus musculus [14] was Active. Besides, in series [15], the CL was 118 mL/min/kg.
As to `CC(O)CCN1C[C@H]2c3c(c4ccccc4n3C(=O)OC(C)(C)C)C[C@@H](C1=O)N2C(=O)CC1CCC(F)(F)CC1` (stereo partly specified), the result in [3], in series [8] and in series [9] was inactive. The inhibition entry with Pancreatic islet and in the series filed under Rattus norvegicus was “Active” each time.

As a reminder, the AUC(0-t) is exposure summed from dosing to a finite time, without extrapolation to infinity. The low end stands for low exposure, the high end for high exposure. As usually defined, the Vdss is a proportionality between amount in the body and measured concentration, not a real space. What is called IC50 is the concentration that inhibits the measured activity by half. One may read the Cmax as the peak of the concentration-time curve.
